Active and inactive are the calls of the source.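 Rule for the calls, unless noted: active = viability loss from added drug above about 55%, and viability with drug at most 40%, in both replicates (limit read from the data, passing the limit was not always enough); inconclusive = both conditions met in only one replicate; inactive = neither replicate meets both conditions.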
Assays:
[1] = Her2 expression decrease, cell viability multiplex – SKBR3 breast tumor cells, AlphaScreen, ATP viability, primary screen (AID 461;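 active = Her2 level under about 52% in both replicate screens, with viability over 70% of control, limit read from the data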;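 for Her2 level: lower value means less Her2 protein in the cells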;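 for viability: percent of carrier control wells set as 100% viability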); conditions: SKBR3 Her2 protein level, 18-24 h, measured here: SKBR3 viability, ATP luminescence, at 10 µM
[2] = biological target: Receptor tyrosine-protein kinase erbB-2 (Homo sapiens) (UniProt P04626); test: as above; conditions: 18-24 h, at 10 µM, stronger effect = lower value
Receptor tyrosine-protein kinase erbB-2 (Homo sapiens), sequence (P04626 whole entry, looked up): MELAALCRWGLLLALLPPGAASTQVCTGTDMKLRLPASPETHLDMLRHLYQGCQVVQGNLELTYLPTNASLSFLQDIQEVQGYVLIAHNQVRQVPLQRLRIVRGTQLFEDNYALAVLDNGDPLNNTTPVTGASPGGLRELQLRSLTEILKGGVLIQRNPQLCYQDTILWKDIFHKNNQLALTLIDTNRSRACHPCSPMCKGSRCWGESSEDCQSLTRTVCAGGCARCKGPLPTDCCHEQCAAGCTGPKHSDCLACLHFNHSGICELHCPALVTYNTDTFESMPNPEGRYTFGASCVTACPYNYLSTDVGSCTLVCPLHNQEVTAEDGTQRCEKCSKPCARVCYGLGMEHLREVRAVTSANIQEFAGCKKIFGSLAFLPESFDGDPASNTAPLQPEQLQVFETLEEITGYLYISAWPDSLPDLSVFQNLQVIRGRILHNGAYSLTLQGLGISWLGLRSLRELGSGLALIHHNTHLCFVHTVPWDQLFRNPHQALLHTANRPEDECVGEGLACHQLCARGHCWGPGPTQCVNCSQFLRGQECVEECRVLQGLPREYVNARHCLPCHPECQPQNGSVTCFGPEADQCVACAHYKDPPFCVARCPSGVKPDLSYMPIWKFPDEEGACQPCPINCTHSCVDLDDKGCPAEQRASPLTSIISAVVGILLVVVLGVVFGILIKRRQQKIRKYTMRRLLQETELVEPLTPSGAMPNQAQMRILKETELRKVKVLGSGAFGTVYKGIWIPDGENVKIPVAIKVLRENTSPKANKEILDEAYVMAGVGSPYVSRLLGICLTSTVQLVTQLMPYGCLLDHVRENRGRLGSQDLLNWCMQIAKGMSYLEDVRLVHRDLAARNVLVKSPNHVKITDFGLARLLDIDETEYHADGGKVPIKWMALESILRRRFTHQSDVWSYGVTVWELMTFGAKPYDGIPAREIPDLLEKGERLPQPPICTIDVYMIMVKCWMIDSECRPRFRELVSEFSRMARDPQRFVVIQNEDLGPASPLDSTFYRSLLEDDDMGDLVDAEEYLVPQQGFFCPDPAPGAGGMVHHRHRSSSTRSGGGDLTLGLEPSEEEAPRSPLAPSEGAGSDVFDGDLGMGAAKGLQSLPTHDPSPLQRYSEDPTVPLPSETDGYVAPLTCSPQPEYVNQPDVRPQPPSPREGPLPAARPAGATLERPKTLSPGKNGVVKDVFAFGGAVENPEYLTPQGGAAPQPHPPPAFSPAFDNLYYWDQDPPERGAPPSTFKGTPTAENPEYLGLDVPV

[3] = reduced viability of SK-BR-3 breast cancer cells – cell-based, 24 h, human, pilot screen (AID 572;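 active = viability at or below 10% of carrier control in both of two separate runs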;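 note: compound exposure lasted between 18 and 24 h rather than exactly 24 h; 100% = carrier-treated control wells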); conditions: SK-BR-3 viability, CellTiter-Glo luminescence, at 10 µM, stronger effect = lower value
[4] = HUVEC growth inhibition – cell-based, human, primary screen (AID 575;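 active = viability at or below 30% in both replicate assays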;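 note: 100% = median of untreated cell wells with 0.1% DMSO on each plate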); conditions: HUVEC proliferation, CellTiter-Glo luminescence, 72 h; at 10 µM; stronger effect = lower value
How it was run: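 Test system: primary human umbilical vein endothelial cells. Quantity: 1250 cells/well. Compound: single 10 µM dose, 0.1% DMSO, from 5x medium stock. Timing: 72 h treatment at 37 °C. Detection: ATP-based CellTiter-Glo luminescent read. Benchmarks: vehicle and MePR control wells. Format: 384-well plates coated with collagen.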

[5] = H69AR cell proliferation blockers – human, duplicate replicates, primary screen (AID 580;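 active = viability at or under a set limit in both replicates, limit being median viability minus 3 SD, cut at about 48% in these data, passing the limit was not always enough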;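 note: 100% = mean luminescence of untreated wells and 0% = no signal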); conditions: H69AR lung tumor cells viability, ATP luminescence, 72 h; at 10 µM; stronger effect = lower value
[6] = MRP1 drug-resistance reversers in H69AR cells – cell-based, doxorubicin co-treatment, pilot screen (AID 601); conditions: CellTiter-Glo, 72 h, at 10 µM; for differential viability (reversal): stronger effect = higher value
[7] = yeast transport mutant growth inhibition pilot in 384-well plates, post-Golgi transport modulator project (AID 636; in the data active = inhibition above about 31%); conditions: absorbance 615 nm, about 18 h, stronger effect = higher value
[8] = growth suppression of yeast trafficking mutant, preliminary HTS, modulators of trafficking downstream of Golgi apparatus project, 1536-format plate, OD 615 nm (AID 637; in the data active = inhibition above about 30%); conditions: yeast transport mutant growth, absorbance 615 nm, 18 h; stronger effect = higher value
[9] = H69AR cells + 2 uM doxorubicin, measured here: viability with 2 uM doxorubicin, stronger effect = lower value
[10] = H69AR cells, compound alone cytotoxicity

Row | SMILES | viability [1] | Her2 level [2] | viability [3] | viability [4] | viability [5] | differential viability (reversal) ([6]; H69AR cells + 2 uM doxorubicin) | viability [6, 9] | viability [6, 10] | inhibition [7] | inhibition [8]
1 | Cc1coc2cc3oc(=O)c4c(c3cc12)CCC4 | 111% | 81.5% (inactive) | 111% (inactive) | 85.1% (inactive) | 104% (inactive) | 6.42% (inactive) | 97.2% | 104% | -2.7% (inactive) | -2.86% (inactive)
2 | O=C(O)CCNc1ccc2c(c1)OCCO2 | 97.5% | 86.5% (inactive) | 97.5% (inactive) | 109% (inactive) | 86.9% (inactive) | 7.24% (inactive) | 79.6% | 86.9% | -5.14% (inactive) | -2.67% (inactive)
3 | CCN(CC)CCN1C(=O)Cn2c(C)c(C)c3cccc1c32 | 108% | 92.5% (inactive) | 108% (inactive) | 95.7% (inactive) | 84.6% (inactive) | -1.94% (inactive) | 86.5% | 84.6% | -7.47% (inactive) | -1.75% (inactive)
4 | COc1ccc(Cn2c(-c3ccco3)nc3oc4ccccc4c(=O)c3c2=O)cc1 | 87.5% | 92.5% (inactive) | 87.5% (inactive) | 101% (inactive) | 98.2% (inactive) | 14.2% (inactive) | 84% | 98.2% | -0.67% (inactive) | 6.45% (inactive)
5 | Cc1ccc(-c2nn(-c3ccccc3)cc2CN(Cc2ccccc2)C(=O)CCC(=O)O)o1 | 100% | 94% (inactive) | 100% (inactive) | 86.5% (inactive) | 85.7% (inactive) | 8.97% (inactive) | 76.7% | 85.7% | -5.07% (inactive) | 3.02% (inactive)
6 | COC(=O)CCc1c(C)c(C#N)c2nc3ccccc3n2c1N1CCCC1 | 100% | 84% (inactive) | 100% (inactive) | 98.1% (inactive) | 73.2% (inactive) | 45.5% (inactive) | 27.7% | 73.2% | -8.24% (inactive) | 8.67% (inactive)
7 | COc1cc2[nH]c(=O)c(C(=O)NCCCN3CCCCC3)c(O)c2cc1OC | 99.5% | 99% (inactive) | 99.5% (inactive) | 99.5% (inactive) | 98.7% (inactive) | 7.58% (inactive) | 91.1% | 98.7% | -6.35% (inactive) | 1.11% (inactive)
8 | Cn1c(=O)c2c(ncn2CC(=O)OCC(=O)NC2CCCc3ccccc32)n(C)c1=O (stereo not given) | 98% | 94% (inactive) | 98% (inactive) | 110% (inactive) | 97.7% (inactive) | 5.3% (inactive) | 92.4% | 97.7% | -0.68% (inactive) | 1.59% (inactive)
9 | O=c1c2c3c(sc2n2cnnc2n1CCc1ccccc1)CCCC3 | 96.5% | 78.5% (inactive) | 96.5% (inactive) | 57.7% (inactive) | 77.1% (inactive) | 8.96% (inactive) | 68.1% | 77.1% | -3.47% (inactive) | 6.45% (inactive)
10 | O=C(OCC(=O)N1CCCC1)c1ccccc1OCc1ccccc1 | 96% | 79.5% (inactive) | 96% (inactive) | 73.2% (inactive) | 99.4% (inactive) | 11.1% (inactive) | 88.3% | 99.4% | -7.7% (inactive) | 1.31% (inactive)
11 | CCCNC(=O)c1ccccc1NC(=O)CN(c1ccccc1OCC)S(C)(=O)=O | 87% | 111% (inactive) | 87% (inactive) | 112% (inactive) | 98.1% (inactive) | 7.5% (inactive) | 90.6% | 98.1% | -0.13% (inactive) | -2.33% (inactive)
12 | NCC(O)COc1ccc2c(c1)OCO2 (stereo not given) | 99% | 120% (inactive) | 99% (inactive) | 104% (inactive) | 100% (inactive) | 3.33% (inactive) | 97% | 100% | 3.16% (inactive) | 6.39% (inactive)
13 | COc1ccc(Br)cc1S(=O)(=O)N1CC(C)OC(C)C1 (stereo not given) | 90.5% | 100% (inactive) | 90.5% (inactive) | 95.6% (inactive) | 91.3% (inactive) | -4.83% (inactive) | 96.2% | 91.3% | 1.73% (inactive) | -6.35% (inactive)
14 | Cc1oc(-c2ccccc2F)nc1CS(=O)(=O)CC(=O)NCCCN1CCc2ccccc2C1 | 81.5% | 81.5% (inactive) | 81.5% (inactive) | 56.5% (inactive) | 79.9% (inactive) | -9.14% (inactive) | 89.1% | 79.9% | -1.6% (inactive) | -1.97% (inactive)
15 | Cc1cc(=O)n2nc(-c3ccccc3)sc2n1 | 101% | 92.5% (inactive) | 101% (inactive) | 97.2% (inactive) | 92.3% (inactive) | 4.42% (inactive) | 87.8% | 92.3% | -3.73% (inactive) | 1.11% (inactive)
16 | COCCNc1nc(SCC(=O)N2CCN(c3ccccc3)CC2)nc2ccccc12 | 72% | 81.5% (inactive) | 72% (inactive) | 84.4% (inactive) | 84.3% (inactive) | 10.4% (inactive) | 73.9% | 84.3% | -7.6% (inactive) | -1.48% (inactive)
17 | CC(C(=O)OCn1nnc2ccccc2c1=O)N1C(=O)c2ccccc2C1=O (stereo not given) | 110% | 100% (inactive) | 110% (inactive) | 93.9% (inactive) | 86.6% (inactive) | -21% (inactive) | 108% | 86.6% | -1.45% (inactive) | 30.2% (active)
18 | O=S(=O)(NC1=NCCC1)c1cccs1 | 106% | 94% (inactive) | 106% (inactive) | 114% (inactive) | 107% (inactive) | 15.3% (inactive) | 91.2% | 107% | -5.68% (inactive) | -2.67% (inactive)
19 | CCOC(=O)N1CCN(C(=O)c2cccn3c(=O)c4sccc4nc23)CC1 | 89.5% | 93.5% (inactive) | 89.5% (inactive) | 106% (inactive) | 90.8% (inactive) | -12.8% (inactive) | 104% | 90.8% | 3.6% (inactive) | -0.33% (inactive)
20 | CC(=O)O[C@H]1CSC[C@H]1NC(=O)c1ccccc1 | 98.5% | 97% (inactive) | 98.5% (inactive) | 101% (inactive) | 99.8% (inactive) | 11% (inactive) | 88.8% | 99.8% | -2.13% (inactive) | -1.77% (inactive)
21 | CCOC(=O)c1cnn(-c2cc(C)c3cc(C)cc(C)c3n2)c1N | 88.5% | 104% (inactive) | 88.5% (inactive) | 95.5% (inactive) | 82.5% (inactive) | -2.12% (inactive) | 84.6% | 82.5% | 1.82% (inactive) | -8.89% (inactive)
22 | COc1ccc(N2CCN(c3ncnc4c3cnn4-c3ccc(C)cc3C)CC2)cc1 | 81% | 72.5% (inactive) | 81% (inactive) | 87.1% (inactive) | 66.2% (inactive) | 46.8% (inactive) | 19.4% | 66.2% | -1.58% (inactive) | -1.29% (inactive)
23 | Cc1nnc(N2C(=O)c3oc4ccccc4c(=O)c3C2c2ccco2)s1 (stereo not given) | 93% | 99.5% (inactive) | 93% (inactive) | 115% (inactive) | 95.2% (inactive) | 9.59% (inactive) | 85.6% | 95.2% | -1.54% (inactive) | 0.83% (inactive)
24 | O=C(Nc1ccc(N2CCN(Cc3ccccc3Cl)CC2)cc1)c1cccnc1 | 91% | 108% (inactive) | 91% (inactive) | 117% (inactive) | 103% (inactive) | 5.44% (inactive) | 98% | 103% | 2.16% (inactive) | 0.82% (inactive)
25 | CN(C(=O)COc1cc(=O)n(C)c2ccccc12)c1ccc(Br)cc1 | 100% | 104% (inactive) | 100% (inactive) | 74.5% (inactive) | 82.5% (inactive) | 4.22% (inactive) | 78.3% | 82.5% | -1.87% (inactive) | -4.1% (inactive)
26 | Cn1cccc1Cc1nnc(SCC(=O)Nc2ccc(F)cc2)n1-c1ccc(F)cc1 | 86% | 93% (inactive) | 86% (inactive) | 71.9% (inactive) | 80.2% (inactive) | -9.93% (inactive) | 90.1% | 80.2% | 0% (inactive) | -1% (inactive)
27 | COC(=O)CC1SCCNC1=O (stereo not given) | 92% | 94% (inactive) | 92% (inactive) | 103% (inactive) | 95.6% (inactive) | 5.06% (inactive) | 90.6% | 95.6% | 5.87% (inactive) | 23.7% (inactive)
28 | CCOC(=O)C(NC(=O)Nc1ccccc1)(OCC)C(F)(F)F (stereo not given) | 114% | 98% (inactive) | 114% (inactive) | 84.5% (inactive) | 93.3% (inactive) | 6.82% (inactive) | 86.5% | 93.3% | -0.26% (inactive) | 12.1% (inactive)
29 | CCOC(=O)c1cc(C)n(CCCN2CCOCC2)c1C | 90.5% | 85% (inactive) | 90.5% (inactive) | 92.4% (inactive) | 91.1% (inactive) | -4.19% (inactive) | 95.2% | 91.1% | -0.66% (inactive) | 1.11% (inactive)

Source: PubChem BioAssay
